The text below walks through data of ChEMBL document CHEMBL3352173, “Optimization of pyrrolamide topoisomerase II inhibitors toward identification of an antibacterial clinical candidate (AZD5099)” (J Med Chem, 2014).

One series relates to Streptococcus pyogenes. Briefly: Antimicrobial activity against Streptococcus pyogenes by broth microdilution/CLSI method. Type of series: functional.
The next series deals with Haemophilus influenzae. Briefly: Antimicrobial activity against Haemophilus influenzae by broth microdilution/CLSI method. The series is classed as functional. Conditions: Haemophilus influenzae; read-out: MIC. (In general: Dilution methods test growth across graded concentrations, often in twofold steps.)
Series [1] is described as follows: Octanol-phosphate buffer distribution coefficient, log D of the compound at pH 7.4 by shake flask method. The series is classed as physicochemical.
In another series the target is DNA gyrase subunit B (Staphylococcus aureus, UniProt P0A0K8). Briefly: Inhibition of ATPase activity of Staphylococcus aureus GyrB. In short, it runs like this: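 IC50 was determined against S. aureus GyrB in the routine screening assay. The enzyme concentration limits resolution below 10 nM.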
In the next series the test system is Moraxella catarrhalis. As to the kind of experiment: Antimicrobial activity against Moraxella catarrhalis by broth microdilution/CLSI method. Type of series: functional. Conditions: Moraxella catarrhalis; read-out: MIC.
Series [2] is described as follows: Ratio of MIC for methicillin, quinolone-resistant Staphylococcus aureus to fraction unbound in human plasma. The series is classed as ADME.
Series [3] in a line: Percentage unbound in human plasma. Type of series: ADME, cell-free.
A further series concerns Streptococcus pneumoniae. Briefly: Antibacterial activity against Streptococcus pneumoniae by broth microdilution/CLSI method. As to conditions: Streptococcus pneumoniae; read-out: MIC. Type of series: functional.
Series [4] concerns Escherichia coli. As to the kind of experiment: Antimicrobial activity against Escherichia coli tolC- by broth microdilution/CLSI method. Type of series: functional. As to conditions: Escherichia coli; read-out: MIC.
The subject of series [5] is Staphylococcus aureus. Briefly: Antimicrobial activity against methicillin-sensitive Staphylococcus aureus by broth microdilution/CLSI method. The series is classed as functional. As to conditions: Staphylococcus aureus; read-out: MIC.
Series [6] has as its system Staphylococcus aureus. Briefly: Antimicrobial activity against methicillin, quinolone-resistant Staphylococcus aureus by broth microdilution/CLSI method. Conditions: Staphylococcus aureus; read-out: MIC. The series is classed as functional.
The nature of series [7]: Solubility of the compound. Type of series: physicochemical.
Series [8] deals with Escherichia coli. Briefly: Antimicrobial activity against wild-type Escherichia coli Eco523 by broth microdilution/CLSI method. The series is classed as functional. As to conditions: Escherichia coli, Eco523; read-out: MIC.
Series [9] is described as follows: Clearance in rat at 10 mg/kg, iv. As to conditions: in vivo. More on the design: dose 10 mg/kg, route intravenous. Type of series: ADME, organism-based.
Series [10] concerns the target T1, ATP-binding cassette sub-family C member 2 (Homo sapiens, UniProt Q92887). Briefly: Inhibition of ATPase activity of human MRP2 assessed as inorganic phosphate.
The target in series [11] is T2, ATP-binding cassette sub-family C member 2 (Rattus norvegicus, UniProt Q63120). Briefly: Stimulation of ATPase activity of rat Mrp2 assessed as inorganic phosphate.
The nature of series [12]: Dissociation constant, pKa of the compound. The series is classed as physicochemical.
Series [13] can be described thus: Bioavailability in Wistar rat at 10 mg/kg, […]. Type of series: ADME, organism-based. As to conditions: in vivo.
Series [14] concerns the target T1, ATP-binding cassette sub-family C member 2. Briefly: Stimulation of ATPase activity of human MRP2 assessed as inorganic phosphate.
Series [15] can be described thus: Clearance in dog at 10 mg/kg, iv. Conditions: plasma. The series is classed as ADME, organism-based, Canis lupus familiaris. On the set-up: dose 10 mg/kg, route intravenous.
Series [16] can be described thus: Clearance in TR-negative Wistar rat at 10 mg/kg, iv. The series is classed as ADME, organism-based. On the set-up: dose 10 mg/kg, route intravenous. Conditions: in vivo.
Series [17] in a line: Percentage unbound in dog plasma. Type of series: ADME, cell-free, Canis lupus familiaris.
The nature of series [18]: Clearance in Wistar rat at 10 mg/kg, iv. The series is classed as ADME, organism-based. On the set-up: dose 10 mg/kg, route intravenous. Conditions: in vivo.
The target in series [19] is T2, ATP-binding cassette sub-family C member 2. Briefly: Inhibition of ATPase activity of rat Mrp2 assessed as inorganic phosphate.
Series [20] can be described thus: Clearance in CD1 mouse at 10 mg/kg, iv. The series is classed as ADME, organism-based. On the set-up: dose 10 mg/kg, route intravenous. As to conditions: in vivo.
A short description of series [21]: Percentage unbound in mouse plasma. The series is classed as ADME, cell-free.
Series [22] in a line: Percentage unbound in rat plasma. Type of series: ADME, cell-free.

The structures appear in SMILES notation. Converted amounts (≈) assume the structure as drawn.

DNA gyrase subunit B, sequence (P0A0K8 whole entry): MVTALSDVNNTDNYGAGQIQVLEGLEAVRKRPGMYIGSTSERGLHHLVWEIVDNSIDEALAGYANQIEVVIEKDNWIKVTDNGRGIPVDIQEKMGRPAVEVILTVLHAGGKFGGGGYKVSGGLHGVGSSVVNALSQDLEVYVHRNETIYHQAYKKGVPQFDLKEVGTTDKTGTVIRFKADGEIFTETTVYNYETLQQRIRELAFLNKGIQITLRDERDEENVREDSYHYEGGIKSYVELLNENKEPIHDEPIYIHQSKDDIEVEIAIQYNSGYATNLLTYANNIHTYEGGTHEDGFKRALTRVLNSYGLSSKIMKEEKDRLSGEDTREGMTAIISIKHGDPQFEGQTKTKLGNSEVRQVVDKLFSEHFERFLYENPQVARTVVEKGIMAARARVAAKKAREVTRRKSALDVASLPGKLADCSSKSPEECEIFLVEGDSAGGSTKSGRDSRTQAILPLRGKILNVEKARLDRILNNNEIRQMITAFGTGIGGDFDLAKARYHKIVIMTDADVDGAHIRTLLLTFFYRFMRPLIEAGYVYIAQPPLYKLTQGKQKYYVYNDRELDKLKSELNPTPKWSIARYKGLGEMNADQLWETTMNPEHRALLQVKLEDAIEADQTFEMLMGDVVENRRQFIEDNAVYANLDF
T1 sequence (Q92887 whole entry): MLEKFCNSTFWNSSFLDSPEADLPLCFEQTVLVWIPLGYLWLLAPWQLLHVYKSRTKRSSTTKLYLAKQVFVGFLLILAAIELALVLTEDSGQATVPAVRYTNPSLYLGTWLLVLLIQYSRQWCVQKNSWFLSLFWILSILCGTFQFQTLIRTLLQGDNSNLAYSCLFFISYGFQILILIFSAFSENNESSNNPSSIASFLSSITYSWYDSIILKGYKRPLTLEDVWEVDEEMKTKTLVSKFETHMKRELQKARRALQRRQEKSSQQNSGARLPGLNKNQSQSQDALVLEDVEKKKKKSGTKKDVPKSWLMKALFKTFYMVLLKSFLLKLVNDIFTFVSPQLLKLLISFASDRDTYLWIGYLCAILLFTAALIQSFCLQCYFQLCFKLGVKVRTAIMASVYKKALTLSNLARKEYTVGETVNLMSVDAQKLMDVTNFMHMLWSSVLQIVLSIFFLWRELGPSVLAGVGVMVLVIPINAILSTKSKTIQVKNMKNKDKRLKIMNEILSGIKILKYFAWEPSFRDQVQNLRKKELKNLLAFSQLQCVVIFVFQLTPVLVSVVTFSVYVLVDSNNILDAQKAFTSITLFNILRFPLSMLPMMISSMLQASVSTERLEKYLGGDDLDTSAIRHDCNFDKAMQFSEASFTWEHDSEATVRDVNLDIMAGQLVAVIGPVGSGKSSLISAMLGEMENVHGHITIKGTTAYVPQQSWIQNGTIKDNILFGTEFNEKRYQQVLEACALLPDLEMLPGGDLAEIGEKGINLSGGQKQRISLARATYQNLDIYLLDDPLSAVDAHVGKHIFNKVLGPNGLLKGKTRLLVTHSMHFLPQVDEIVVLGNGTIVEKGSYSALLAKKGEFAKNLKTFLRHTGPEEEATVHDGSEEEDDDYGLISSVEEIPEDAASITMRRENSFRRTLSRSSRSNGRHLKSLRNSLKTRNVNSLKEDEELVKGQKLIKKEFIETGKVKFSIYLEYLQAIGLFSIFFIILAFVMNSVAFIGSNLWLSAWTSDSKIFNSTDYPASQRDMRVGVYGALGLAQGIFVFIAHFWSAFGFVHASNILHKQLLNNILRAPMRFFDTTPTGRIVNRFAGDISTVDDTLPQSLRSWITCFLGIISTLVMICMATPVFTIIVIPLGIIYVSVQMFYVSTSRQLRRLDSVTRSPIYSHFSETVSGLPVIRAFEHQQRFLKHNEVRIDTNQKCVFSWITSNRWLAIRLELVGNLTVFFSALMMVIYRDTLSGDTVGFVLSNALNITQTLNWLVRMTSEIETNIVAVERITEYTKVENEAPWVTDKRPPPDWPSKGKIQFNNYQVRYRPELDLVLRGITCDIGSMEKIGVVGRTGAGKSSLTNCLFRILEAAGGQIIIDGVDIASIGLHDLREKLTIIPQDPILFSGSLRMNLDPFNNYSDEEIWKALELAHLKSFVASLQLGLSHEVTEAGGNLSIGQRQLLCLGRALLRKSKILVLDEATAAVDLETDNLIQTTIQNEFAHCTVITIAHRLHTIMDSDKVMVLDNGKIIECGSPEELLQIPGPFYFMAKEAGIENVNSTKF
T2 sequence (Q63120 whole entry): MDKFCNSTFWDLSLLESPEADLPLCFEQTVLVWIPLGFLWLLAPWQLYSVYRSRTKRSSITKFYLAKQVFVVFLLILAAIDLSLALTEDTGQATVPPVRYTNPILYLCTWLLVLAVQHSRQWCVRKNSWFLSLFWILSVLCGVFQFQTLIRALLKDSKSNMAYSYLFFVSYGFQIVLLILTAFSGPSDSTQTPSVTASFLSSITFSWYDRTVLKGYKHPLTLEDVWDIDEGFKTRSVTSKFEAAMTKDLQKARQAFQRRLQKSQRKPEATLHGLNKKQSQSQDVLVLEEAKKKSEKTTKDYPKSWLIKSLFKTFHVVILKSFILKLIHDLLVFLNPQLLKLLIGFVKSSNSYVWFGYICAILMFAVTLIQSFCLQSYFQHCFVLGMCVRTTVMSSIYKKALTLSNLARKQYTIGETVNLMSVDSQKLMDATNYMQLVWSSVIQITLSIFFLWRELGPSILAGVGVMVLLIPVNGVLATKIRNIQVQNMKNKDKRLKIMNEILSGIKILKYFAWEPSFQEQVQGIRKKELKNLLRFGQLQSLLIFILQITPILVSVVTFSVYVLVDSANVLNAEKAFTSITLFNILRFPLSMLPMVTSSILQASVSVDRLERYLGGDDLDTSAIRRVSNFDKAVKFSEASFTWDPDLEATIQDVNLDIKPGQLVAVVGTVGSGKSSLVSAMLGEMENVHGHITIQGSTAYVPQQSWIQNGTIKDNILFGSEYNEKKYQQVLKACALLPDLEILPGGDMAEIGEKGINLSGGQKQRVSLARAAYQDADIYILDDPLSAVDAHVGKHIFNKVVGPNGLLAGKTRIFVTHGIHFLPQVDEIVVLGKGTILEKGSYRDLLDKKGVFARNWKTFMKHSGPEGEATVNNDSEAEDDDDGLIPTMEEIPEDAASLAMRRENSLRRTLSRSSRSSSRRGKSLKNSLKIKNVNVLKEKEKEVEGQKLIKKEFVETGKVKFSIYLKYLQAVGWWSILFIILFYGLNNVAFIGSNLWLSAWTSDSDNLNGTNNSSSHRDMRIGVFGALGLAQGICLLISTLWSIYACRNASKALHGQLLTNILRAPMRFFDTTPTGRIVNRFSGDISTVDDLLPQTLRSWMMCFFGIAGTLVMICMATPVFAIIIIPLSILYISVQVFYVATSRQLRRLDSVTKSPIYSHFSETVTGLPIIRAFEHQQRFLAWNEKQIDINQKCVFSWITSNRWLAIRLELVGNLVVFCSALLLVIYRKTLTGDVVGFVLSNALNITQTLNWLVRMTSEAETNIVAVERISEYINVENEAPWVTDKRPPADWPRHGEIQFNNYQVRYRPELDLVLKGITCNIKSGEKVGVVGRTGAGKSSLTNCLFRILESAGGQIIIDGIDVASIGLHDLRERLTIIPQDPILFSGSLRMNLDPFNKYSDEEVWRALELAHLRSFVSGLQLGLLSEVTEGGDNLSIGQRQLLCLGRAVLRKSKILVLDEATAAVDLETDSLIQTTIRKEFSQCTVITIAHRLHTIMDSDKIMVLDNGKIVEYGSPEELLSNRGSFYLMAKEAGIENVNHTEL

In the case of `CO[C@H]1CN(c2nc(-c3nc(C)no3)c(C(=O)O)s2)CC[C@H]1NC(=O)c1[nH]c(C)c(Cl)c1Cl`, the MIC in the series with Streptococcus pyogenes was < 0.06 µg/mL; in the series with Haemophilus influenzae, 0.13 µg/mL (≈ 0.252 µM); with Moraxella catarrhalis it was < 0.06 µg/mL; with Streptococcus pneumoniae it was < 0.06 µg/mL; with Escherichia coli [4], 0.5 µg/mL (≈ 0.97 µM); in the series on Staphylococcus aureus [5] it was 0.13 µg/mL (≈ 0.252 µM). For the same compound, the MIC in the series with Staphylococcus aureus [6] stood at 0.13 µg/mL (≈ 0.252 µM); in the series on Escherichia coli [8], 32 µg/mL (≈ 62.1 µM). In series [1], the logD (commonly the decadic logarithm of the distribution of all forms, ionised or not, between an organic phase and buffer at a given pH) is 0.07. Also, the half-maximal inhibitory concentration (IC50) (usually the concentration at which inhibition is half-maximal) at DNA gyrase subunit B is < 10 nM. Besides, the Ratio in [2] came out at 8.7. Further, the free fraction (fraction unbound) (usually free concentration divided by total concentration) in series [3] was determined as 0.015. The solubility (in general, the dissolved amount per volume that the medium holds) in [7] was found to be 630 µM (≈ 325 µg/mL). For the same compound, in series [9], the clearance (in general, the volume of plasma or blood freed of the substance per unit of time) stood at 110 mL/min/kg.

`CO[C@H]1CN(c2nc(-c3ccncn3)c(C(=O)O)s2)CC[C@H]1NC(=O)c1[nH]c(C)c(Cl)c1Cl`: the MIC in the series on Streptococcus pyogenes was < 0.06 µg/mL; in the series with Haemophilus influenzae it was 0.12 µg/mL (≈ 0.235 µM); in the series with Moraxella catarrhalis, < 0.06 µg/mL; with Streptococcus pneumoniae, < 0.06 µg/mL; in the series on Escherichia coli [4] it was 0.5 µg/mL (≈ 0.978 µM); in the series on Staphylococcus aureus [5], < 0.06 µg/mL. In addition, the MIC was 0.031 µg/mL (≈ 0.0606 µM) with Staphylococcus aureus [6] and 16 µg/mL (≈ 31.3 µM) in the series with Escherichia coli [8]. This compound came in with a pH-dependent lipophilicity (logD) in series [1] of 1.7. The IC50 at DNA gyrase subunit B was < 10 nM. For the same compound, in [2], the Ratio is on record as 0.74. Also, the fraction unbound in series [3] turned out to be 0.042. In series [7], the concentration in solution (solubility) was 350 µM (≈ 179 µg/mL). Besides, the clearance in [9] came out at 3.8 mL/min/kg.

Regarding `CO[C@H]1CN(c2nc(C(C)=O)c(C(=O)O)s2)CC[C@H]1NC(=O)c1[nH]c(C)c(Cl)c1Cl`, the MIC against Streptococcus pyogenes is 0.02 µg/mL (≈ 0.0421 µM); in the series with Haemophilus influenzae, 0.15 µg/mL (≈ 0.316 µM); in the series with Moraxella catarrhalis it was 0.02 µg/mL (≈ 0.0421 µM); in the series on Streptococcus pneumoniae, 0.02 µg/mL (≈ 0.0421 µM); with Escherichia coli [4], 0.26 µg/mL (≈ 0.547 µM); with Staphylococcus aureus [5], 0.063 µg/mL (≈ 0.133 µM). Also, the MIC in the series with Staphylococcus aureus [6] is 0.063 µg/mL (≈ 0.133 µM); in the series on Escherichia coli [8], 30 µg/mL (≈ 63.1 µM). In addition, the logD in series [1] was 0.36. Also, at DNA gyrase subunit B, the IC50 was < 10 nM. The Ratio in [2] was found to be 3.7. In series [3], this compound returned a fraction unbound of 0.019. The solubility in [7] came out at 890 µM (≈ 423 µg/mL). This compound yielded a clearance in series [9] of 9.3 mL/min/kg.

On to `Cc1[nH]c(C(=O)NC2CCN(c3ncc(C(=O)O)s3)CC2)c(Cl)c1Cl`, for which the MIC in the series on Streptococcus pyogenes was found to be 0.79 µg/mL (≈ 1.96 µM); with Haemophilus influenzae it was 0.5 µg/mL (≈ 1.24 µM); in the series on Moraxella catarrhalis, 2.2 µg/mL (≈ 5.46 µM); with Streptococcus pneumoniae, 0.81 µg/mL (≈ 2.01 µM); in the series on Escherichia coli [4], 0.22 µg/mL (≈ 0.546 µM); with Staphylococcus aureus [5], 11 µg/mL (≈ 27.3 µM). For the same compound, the MIC with Staphylococcus aureus [6] is 13 µg/mL (≈ 32.2 µM); in the series with Escherichia coli [8] it was > 64 µg/mL. In addition, the figures for the IC50 (at DNA gyrase subunit B; in series [10]; in [19]) were 62 nM, > 200000 nM and > 200000 nM, respectively. Besides, the values for the concentration giving a half-maximal response (EC50) in [11] and in [14] were 27000 nM and 145000 nM, respectively. For the same compound, in [12], the pKa (in general, the negative logarithm of the acid dissociation constant) was found to be 3.4. The bioavailability (commonly the share of a dose that reaches the circulation, judged against a reference dose that is usually intravenous) in series [13] was 6.7%. Also, the clearance in series [15] was found to be 3 mL/min/kg; in series [16], 20 mL/min/kg; in [18], 78 mL/min/kg; in series [20] it was 15.5 mL/min/kg. Moreover, the fraction unbound in series [17] amounted to 0.12; in series [21], 0.089; in [22], 0.086.

`CO[C@H]1CN(c2nc(C(=O)O)cs2)CC[C@H]1NC(=O)c1[nH]c(C)c(Cl)c1Cl`: the MIC against Streptococcus pyogenes came out at 0.035 µg/mL (≈ 0.0808 µM); with Haemophilus influenzae, 0.1 µg/mL (≈ 0.231 µM); with Moraxella catarrhalis it was 0.05 µg/mL (≈ 0.115 µM); in the series on Streptococcus pneumoniae, 0.2 µg/mL (≈ 0.462 µM); in the series with Escherichia coli [4], 0.1 µg/mL (≈ 0.231 µM); with Staphylococcus aureus [5], 0.2 µg/mL (≈ 0.462 µM). The MIC with Staphylococcus aureus [6] is 0.32 µg/mL (≈ 0.738 µM); in the series on Escherichia coli [8], > 8 µg/mL. The compound further came in with a logD in series [1] of 0.25. Also, on DNA gyrase subunit B, the IC50 was < 10 nM. For the same compound, the Ratio in [2] is listed as 15. The compound also gave a free fraction (fraction unbound) in series [3] of 0.022. Besides, the solubility in [7] came to 930 µM (≈ 403 µg/mL). The clearance in series [9] was determined as 49 mL/min/kg.

As to `CO[C@H]1CN(c2nc(C(=O)NCC3OCCO3)c(C(=O)O)s2)CC[C@H]1NC(=O)c1[nH]c(C)c(Cl)c1Cl`, the MIC against Streptococcus pyogenes is 0.02 µg/mL (≈ 0.0356 µM); with Haemophilus influenzae it was 0.1 µg/mL (≈ 0.178 µM); with Moraxella catarrhalis, 0.013 µg/mL (≈ 0.0231 µM); in the series on Streptococcus pneumoniae it was 0.04 µg/mL (≈ 0.0711 µM); in the series on Escherichia coli [4], 0.79 µg/mL (≈ 1.4 µM); in the series on Staphylococcus aureus [5], 0.063 µg/mL (≈ 0.112 µM). Besides, the MIC in the series with Staphylococcus aureus [6] is 0.1 µg/mL (≈ 0.178 µM); in the series on Escherichia coli [8], > 8 µg/mL. The log distribution coefficient (logD) in series [1] came out at 0.76. For the same compound, the 50% inhibitory concentration (IC50) at DNA gyrase subunit B is < 10 nM. In addition, in series [2], the Ratio was 3.6. Besides, the free fraction (fraction unbound) in [3] worked out at 0.028. The compound also displayed a solubility in [7] of 940 µM (≈ 529 µg/mL). This compound gave a clearance in series [9] of 33 mL/min/kg.
